{"source": "ChEMBL document CHEMBL1124031", "about": "“6-[18F]fluorometaraminol: a radiotracer for in vivo mapping of adrenergic nerves of the heart” (J Med Chem, 1988)", "key": {"Rattus norvegicus [1]": {"species": "Rattus norvegicus", "assay": "Concentration of compound in left ventricle of rats, pretreated with desmethylimipramine, assessed using [18F]- as radiotracer;Dose/g", "format": "ADME, organism-based, Heart left ventricle", "settings": "in vivo", "outline": "(§1)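 Female Sprague–Dawley rats (230–290 g) got DMI·HCl 10 mg/kg ip, or an equal volume of saline ip for controls, 30 min before iv [18F] tracer (5 µCi). Killed 1.5 h after tracer. Duplicate tissue samples were weighed and gamma counted. Values are decay-corrected % dose/g normalized to 250 g body weight, mean ± SEM, four rats per group.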"}, "Rattus norvegicus [2]": {"species": "Rattus norvegicus", "assay": "Desmethylimipramine blockade of compound with [3H]NE as radiotracer, and percentage change was measured in rat right atrium", "format": "functional, Cardiac atrium", "outline": "(§2)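 Comparison study with [3H]NE (levo-[7-3H], 15–20 Ci/mmol) as tracer in female Sprague–Dawley rats (230–290 g). Rats were pretreated with DMI·HCl 10 mg/kg ip, or an equal volume of saline ip, 30 min before iv tracer. Value is the percent change in tissue tracer concentration versus saline controls; five rats per group.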"}, "Rattus norvegicus [3]": {"species": "Rattus norvegicus", "assay": "Desmethylimipramine blockade of compound with [3H]NE as radiotracer, and percentage change was measured in rat right ventricle", "format": "functional, Heart right ventricle", "outline": "as §2"}, "Rattus norvegicus [4]": {"species": "Rattus norvegicus", "assay": "Concentration of compound in blood of rats, pretreated with desmethylimipramine, assessed using [18F]- as radiotracer;Dose/g", "format": "ADME, organism-based", "settings": "in vivo", "outline": "as §1"}, "Rattus norvegicus [5]": {"species": "Rattus norvegicus", "assay": "Desmethylimipramine blockade of compound with [3H]NE as radiotracer, and percentage change was measured in rat left atrium", "format": "functional, Cardiac atrium", "outline": "as §2"}, "Rattus norvegicus [6]": {"species": "Rattus norvegicus", "assay": "Concentration of compound in right ventricle of rats, pretreated with desmethylimipramine, assessed using [18F]- as radiotracer;Dose/g", "format": "ADME, organism-based, Heart right ventricle", "settings": "in vivo", "outline": "as §1"}, "Rattus norvegicus [7]": {"species": "Rattus norvegicus", "assay": "Desmethylimipramine blockade of compound with [3H]NE as radiotracer, and percentage change was measured in rat blood", "format": "functional", "outline": "as §2"}, "Rattus norvegicus [8]": {"species": "Rattus norvegicus", "assay": "Desmethylimipramine blockade of compound with [3H]NE as radiotracer, and percentage change was measured in rat spleen", "format": "functional", "outline": "as §2"}, "Rattus norvegicus [9]": {"species": "Rattus norvegicus", "assay": "Concentration of compound in left atrium of rats, pretreated with desmethylimipramine, assessed using [18F]- as radiotracer;Dose/g", "format": "ADME, organism-based, Cardiac atrium", "settings": "in vivo", "outline": "as §1"}, "Rattus norvegicus [10]": {"species": "Rattus norvegicus", "assay": "Desmethylimipramine blockade of compound with [3H]-NE as radiotracer, and percentage change was measured in rat left ventricle", "format": "functional, Heart left ventricle", "outline": "as §2"}, "Rattus norvegicus [11]": {"species": "Rattus norvegicus", "assay": "Concentration of compound in liver of rats, pretreated with desmethylimipramine, assessed using [18F]- as radiotracer;Dose/g", "format": "ADME, organism-based", "settings": "in vivo", "outline": "as §1"}, "Rattus norvegicus [12]": {"species": "Rattus norvegicus", "assay": "Concentration of compound in right atrium of rats, pretreated with desmethylimipramine, assessed using [18F]- as radiotracer;Dose/g", "format": "ADME, organism-based, Cardiac atrium", "settings": "in vivo", "outline": "as §1"}, "Rattus norvegicus [13]": {"species": "Rattus norvegicus", "assay": "Concentration of compound in spleen of rats, pretreated with desmethylimipramine, assessed using [18F]- as radiotracer;Dose/g", "format": "ADME, organism-based", "settings": "in vivo", "outline": "as §1"}}}
{"smiles": "CC(N)C(O)c1cc(O)ccc1F", "note": "(stereo not drawn)", "values": [{"measurement": "Dose", "setting": "Rattus norvegicus [1]", "result": 0.15, "unit": "%"}, {"measurement": "Change", "setting": "Rattus norvegicus [2]", "result": -95, "unit": "%"}, {"measurement": "Change", "setting": "Rattus norvegicus [3]", "result": -96, "unit": "%"}, {"measurement": "Dose", "setting": "Rattus norvegicus [4]", "result": 0.12, "unit": "%"}, {"measurement": "Change", "setting": "Rattus norvegicus [5]", "result": -95, "unit": "%"}, {"measurement": "Dose", "setting": "Rattus norvegicus [6]", "result": 0.2, "unit": "%"}, {"measurement": "Change", "setting": "Rattus norvegicus [7]", "result": 55, "unit": "%"}, {"measurement": "Change", "setting": "Rattus norvegicus [8]", "result": -86, "unit": "%"}, {"measurement": "Dose", "setting": "Rattus norvegicus [9]", "result": 0.24, "unit": "%"}, {"measurement": "Change", "setting": "Rattus norvegicus [10]", "result": -97, "unit": "%"}, {"measurement": "Dose", "setting": "Rattus norvegicus [11]", "result": 0.77, "unit": "%"}, {"measurement": "Dose", "setting": "Rattus norvegicus [12]", "result": 0.24, "unit": "%"}, {"measurement": "Dose", "setting": "Rattus norvegicus [13]", "result": 0.2, "unit": "%"}]}
